Measured values taken from ChEMBL document CHEMBL5316351, “Development of a Covalent Inhibitor of c-Jun N-Terminal Protein Kinase (JNK) 2/3 with Selectivity over JNK1” (J Med Chem, 2023).
pIC50, pKd: −log10 of the molar value. Values belong to the molecule of their own block, whether it stands above or below them. Activity calls are given as the source filed them. The calls are words filed in the database; no cut-off is given here.

What was measured:
[1] = molecular target: T1, Mitogen-activated protein kinase 9 (Homo sapiens, UniProt P45984); assay: Inhibition of His-tagged human recombinant JNK2 expressed in baculovirus expression system incubated for 1 hr in presence of ATP by Z'-Lyte assay
Target sequence in this assay (P45984 whole entry): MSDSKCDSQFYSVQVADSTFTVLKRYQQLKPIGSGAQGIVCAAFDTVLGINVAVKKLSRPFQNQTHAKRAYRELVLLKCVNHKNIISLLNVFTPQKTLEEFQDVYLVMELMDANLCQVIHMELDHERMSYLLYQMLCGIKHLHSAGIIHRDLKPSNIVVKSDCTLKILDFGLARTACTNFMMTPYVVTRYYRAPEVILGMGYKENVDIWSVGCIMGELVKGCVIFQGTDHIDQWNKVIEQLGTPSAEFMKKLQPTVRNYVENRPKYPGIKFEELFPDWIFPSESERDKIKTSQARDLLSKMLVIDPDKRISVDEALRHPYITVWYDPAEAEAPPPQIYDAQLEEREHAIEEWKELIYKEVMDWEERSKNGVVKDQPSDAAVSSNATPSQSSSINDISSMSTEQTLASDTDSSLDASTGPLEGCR

[2] = molecular target: T2, Mitogen-activated protein kinase 8 (Homo sapiens, UniProt P45983); assay: Inhibition of His-tagged human recombinant JNK1 expressed in insect cells incubated for 1 hr in presence of ATP by Z'-Lyte assay; parameters: species or system Insect cell
Homo sapiens [3] = species on record: Homo sapiens; assay: Selectivity ratio of IC50 for His-tagged human recombinant JNK1 expressed in insect cells to His-tagged human recombinant JNK2 expressed in baculovirus expression system
Summary of the method: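 Z′-Lyte kinase assays of JNK1 and JNK2 with 100 μM ATP and 1 h compound incubation. Fixed time point IC50 was determined in duplicate. The selectivity ratio is JNK1 IC50 over JNK2 IC50.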

MM1.S = assay: Antiproliferative activity against human MM1.S cells assessed as inhibition of cell growth rate measured after 72 hrs by CellTiter-Glo luminescent assay; format: functional
[4] = molecular target: T1, Mitogen-activated protein kinase 9; assay: Inhibition of Nano-Luc fused JNK2 (unknown origin) expressed in HEK293T cells pretreated for 3 hrs followed by K5-tarcer addition and measured after 1 hr by NanoBRET assay; format: cell-based
Target sequence in this assay (P45984 whole entry): as above

[5] = molecular target: T3, Mitogen-activated protein kinase 14 (Homo sapiens, UniProt Q16539); assay: Inhibition of Nano-Luc fused p38alpha (unknown origin) expressed in HEK293T cells pretreated for 3 hrs followed by K5-tarcer addition and measured after 1 hr by NanoBRET assay; format: cell-based; conditions: time 4.0 hrs
[6] = molecular target: T3, Mitogen-activated protein kinase 14; assay: Inhibition of GST-tagged human recombinant p38alpha expressed in Escherichia coli by Z'-LYTE assay
[7] = Antiproliferative activity against human HAP1 cells assessed as inhibition of cell growth incubated for 3 days by CellTiter-Glo luminescent assay; format: functional, cell-based; conditions: HAP1, 72 h
HAP1 = assay: Antiproliferative activity against human HAP1 cells assessed as inhibition of cell growth incubated for 3 days in presence of VX745 by CellTiter-Glo luminescent assay; format: functional, cell-based; conditions: time 3.0 day
[8] = molecular target: T4, 1-phosphatidylinositol 3-phosphate 5-kinase (Homo sapiens, UniProt Q9Y2I7); assay: Inhibition of PIKFYVE in human SUM159 cells at 1 uM by KiNativ Profiling analysis; format: cell-based; conditions: SUM159PT
Summary of the method: (§1)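 SUM159 cells treated with 1 μM compound, collected, PBS-washed and frozen; lysates probed with ATP/ADP-biotin acyl probe labelling catalytic lysine (KiNativ); protection from labelling measured.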

[9] = molecular target: T3, Mitogen-activated protein kinase 14; assay: Inhibition of wild type full length human p38 alpha (M1 to S360 residues) expressed in bacterial expression system at 1 uM by KinomeScan analysis
Summary of the method: (§2)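 KINOMEscan (ScanMAX) binding panel of >400 kinases, compound tested at 1 μM; reported as percent inhibition/score.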

[10] = molecular target: T4, 1-phosphatidylinositol 3-phosphate 5-kinase; assay: Binding affinity to wild type partial length human PIKFYVE (F1512 to C2098 residues) expressed in mammalian expression system by KdELECT kinase assay
[11] = molecular target: T3, Mitogen-activated protein kinase 14; assay: Inhibition of p38alpha in human SUM159 cells at 1 uM by KiNativ Profiling analysis; format: cell-based; conditions: SUM159PT
Summary of the method: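 SUM159 cells treated with 1 μM compound, then washed with PBS and frozen. Lysates were chased with a nonspecific ATP or ADP-biotin probe that labels the conserved catalytic lysine.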

[12] = molecular target: T1, Mitogen-activated protein kinase 9; assay: Inhibition of wild type full length human JNK2 (M1 to Q382 residues) expressed in mammalian expression system at 1 uM by KinomeScan analysis; summary of the method: as §2
Target sequence in this assay (P45984 whole entry, looked up): as the sequence (P45984 whole entry) above

SUM159PT = assay: Inhibition of CK1gamma in human SUM159 cells at 1 uM by KiNativ Profiling analysis; format: cell-based; summary of the method: as §1
[13] = molecular target: T4, 1-phosphatidylinositol 3-phosphate 5-kinase; assay: Inhibition of PIKFYVE in human MDA-MB-231 cells assessed as vacuole formation at 1 uM measured after 3 days by bright field microscopy; format: cell-based; conditions: time 3.0 day
Summary of the method: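 MDA-MB-231 cells (DMEM, 10% FBS) seeded, next day treated with inhibitor or DMSO; after 3 days imaged by bright-field microscopy at 20× for vacuoles.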

[14] = molecular target: T4, 1-phosphatidylinositol 3-phosphate 5-kinase; assay: Inhibition of wild type partial length human PIKFYVE (F1512 to C2098 residues) expressed in mammalian expression system at 1 uM by KinomeScan analysis; summary of the method: as §2
[15] = molecular target: T4, 1-phosphatidylinositol 3-phosphate 5-kinase; assay: Inhibition of Nano-Luc fused PIKFYVE (unknown origin) expressed in HEK293T cells pretreated for 3 hrs followed by K8-tarcer addition and measured after 1 hr by NanoBRET assay; format: cell-based
[16] = molecular target: T1, Mitogen-activated protein kinase 9; assay: Inhibition of JNK2 in human SUM159 cells at 1 uM by KiNativ Profiling analysis; format: cell-based; conditions: SUM159PT; summary of the method: as §1
Target sequence in this assay (P45984 whole entry, looked up): as the sequence (P45984 whole entry) above

Homo sapiens [17] = species on record: Homo sapiens; assay: Inhibition of CK1gamma (unknown origin) at 1 uM by KinomeScan analysis
Summary of the method: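 KINOMEscan ScanMAX panel screened at 1 μM compound.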

[18] = molecular target: T2, Mitogen-activated protein kinase 8; assay: Inhibition of wild type full length human JNK1 expressed in mammalian expression system at 1 uM by KinomeScan analysis; summary of the method: as §2
[19] = molecular target: T1, Mitogen-activated protein kinase 9; assay: Covalent binding affinity to JNK2 (unknown origin) assessed as Cys116 labelling at protein:compound concentration ratio of 1:5 incubated for 1 hr by capillary electrophoresis MS/MS analysis
Summary of the method: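 Purified JNK2 (5 μg) incubated 1 h at room temperature with 5-fold molar excess compound; intact mass by LC/MS, then trypsin digest and capillary electrophoresis-MS/MS database search for modified residue.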
Target sequence in this assay (P45984 whole entry, looked up): as the sequence (P45984 whole entry) above

[20] = molecular target: Mitogen-activated protein kinase 10 (Homo sapiens) (UniProt P53779); assay: Inhibition of human full length recombinant JNK3 at 1 uM by KinomeScan analysis; summary of the method: as §2
Chain of Mitogen-activated protein kinase 10 (Homo sapiens) (P53779 whole entry): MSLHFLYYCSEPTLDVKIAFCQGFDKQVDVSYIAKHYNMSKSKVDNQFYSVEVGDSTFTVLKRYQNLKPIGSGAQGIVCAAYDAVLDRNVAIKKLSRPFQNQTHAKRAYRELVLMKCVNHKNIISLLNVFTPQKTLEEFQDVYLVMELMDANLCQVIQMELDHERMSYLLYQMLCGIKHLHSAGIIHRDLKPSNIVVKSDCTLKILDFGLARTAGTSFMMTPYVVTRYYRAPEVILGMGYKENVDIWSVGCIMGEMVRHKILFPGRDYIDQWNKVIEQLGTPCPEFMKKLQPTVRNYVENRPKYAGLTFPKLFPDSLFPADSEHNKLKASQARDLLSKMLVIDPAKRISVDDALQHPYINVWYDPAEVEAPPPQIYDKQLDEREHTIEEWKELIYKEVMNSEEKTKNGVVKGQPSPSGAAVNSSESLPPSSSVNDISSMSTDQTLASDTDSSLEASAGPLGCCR

T4 sequence (Q9Y2I7 whole entry): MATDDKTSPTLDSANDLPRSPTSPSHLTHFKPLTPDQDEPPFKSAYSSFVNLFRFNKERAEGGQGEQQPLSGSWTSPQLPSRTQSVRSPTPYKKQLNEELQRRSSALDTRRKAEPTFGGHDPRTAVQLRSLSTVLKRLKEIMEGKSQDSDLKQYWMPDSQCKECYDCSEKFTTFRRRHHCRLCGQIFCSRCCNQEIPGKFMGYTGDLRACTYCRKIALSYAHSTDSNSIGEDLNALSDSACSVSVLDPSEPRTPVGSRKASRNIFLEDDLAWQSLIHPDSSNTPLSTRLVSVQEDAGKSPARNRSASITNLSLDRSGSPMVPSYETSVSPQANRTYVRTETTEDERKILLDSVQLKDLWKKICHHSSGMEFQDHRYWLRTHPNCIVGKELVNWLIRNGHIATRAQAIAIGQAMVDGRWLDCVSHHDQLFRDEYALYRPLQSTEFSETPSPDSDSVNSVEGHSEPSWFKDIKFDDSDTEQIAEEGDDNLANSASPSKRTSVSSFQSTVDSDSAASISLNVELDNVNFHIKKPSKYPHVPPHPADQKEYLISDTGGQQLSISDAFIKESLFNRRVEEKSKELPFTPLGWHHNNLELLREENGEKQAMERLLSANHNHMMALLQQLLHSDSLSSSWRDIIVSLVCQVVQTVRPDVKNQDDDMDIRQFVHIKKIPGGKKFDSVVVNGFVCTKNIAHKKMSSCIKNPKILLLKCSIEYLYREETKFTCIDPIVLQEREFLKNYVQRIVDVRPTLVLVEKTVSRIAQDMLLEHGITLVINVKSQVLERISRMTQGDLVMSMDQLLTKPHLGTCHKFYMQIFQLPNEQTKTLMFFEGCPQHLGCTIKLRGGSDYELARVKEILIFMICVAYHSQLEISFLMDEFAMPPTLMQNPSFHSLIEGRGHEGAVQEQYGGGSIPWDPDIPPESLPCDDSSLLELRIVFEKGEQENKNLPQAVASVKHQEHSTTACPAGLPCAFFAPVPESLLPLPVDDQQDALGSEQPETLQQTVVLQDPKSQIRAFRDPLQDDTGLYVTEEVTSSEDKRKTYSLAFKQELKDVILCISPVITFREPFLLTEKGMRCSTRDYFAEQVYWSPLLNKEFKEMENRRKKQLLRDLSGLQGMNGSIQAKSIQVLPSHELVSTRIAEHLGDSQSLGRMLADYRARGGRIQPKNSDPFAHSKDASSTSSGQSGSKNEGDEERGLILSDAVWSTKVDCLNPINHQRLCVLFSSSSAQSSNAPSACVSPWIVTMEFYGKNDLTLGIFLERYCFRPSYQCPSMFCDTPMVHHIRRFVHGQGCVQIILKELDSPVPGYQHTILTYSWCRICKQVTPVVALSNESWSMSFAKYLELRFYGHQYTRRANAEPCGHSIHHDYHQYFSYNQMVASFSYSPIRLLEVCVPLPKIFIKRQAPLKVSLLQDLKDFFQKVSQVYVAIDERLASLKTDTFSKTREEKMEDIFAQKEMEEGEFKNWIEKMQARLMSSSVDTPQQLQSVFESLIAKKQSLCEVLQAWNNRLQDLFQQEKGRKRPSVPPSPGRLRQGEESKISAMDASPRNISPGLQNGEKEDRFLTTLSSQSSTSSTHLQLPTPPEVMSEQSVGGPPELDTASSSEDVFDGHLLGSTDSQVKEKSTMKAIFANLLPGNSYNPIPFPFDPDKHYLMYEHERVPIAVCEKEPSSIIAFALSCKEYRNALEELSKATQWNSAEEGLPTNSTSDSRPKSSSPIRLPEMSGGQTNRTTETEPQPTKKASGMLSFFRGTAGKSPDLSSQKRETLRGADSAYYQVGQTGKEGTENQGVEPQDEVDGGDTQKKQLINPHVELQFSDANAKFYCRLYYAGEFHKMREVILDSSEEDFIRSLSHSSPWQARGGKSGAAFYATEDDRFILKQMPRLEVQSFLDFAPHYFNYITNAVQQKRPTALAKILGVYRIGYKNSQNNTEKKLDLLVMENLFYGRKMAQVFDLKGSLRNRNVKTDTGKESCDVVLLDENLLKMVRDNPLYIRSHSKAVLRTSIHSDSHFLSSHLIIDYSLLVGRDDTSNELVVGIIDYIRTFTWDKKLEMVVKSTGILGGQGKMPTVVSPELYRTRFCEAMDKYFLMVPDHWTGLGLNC
T3 sequence (Q16539 whole entry, the tested form may be a part): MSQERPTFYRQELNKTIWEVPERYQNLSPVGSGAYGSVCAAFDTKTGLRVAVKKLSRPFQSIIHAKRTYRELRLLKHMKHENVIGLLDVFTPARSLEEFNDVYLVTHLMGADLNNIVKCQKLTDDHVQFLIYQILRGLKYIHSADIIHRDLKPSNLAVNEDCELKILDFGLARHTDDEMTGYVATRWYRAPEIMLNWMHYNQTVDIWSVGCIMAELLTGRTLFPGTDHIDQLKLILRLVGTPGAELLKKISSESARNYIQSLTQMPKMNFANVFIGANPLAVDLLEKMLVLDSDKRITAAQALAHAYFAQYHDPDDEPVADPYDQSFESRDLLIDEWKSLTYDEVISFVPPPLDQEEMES
T2 sequence (P45983 whole entry): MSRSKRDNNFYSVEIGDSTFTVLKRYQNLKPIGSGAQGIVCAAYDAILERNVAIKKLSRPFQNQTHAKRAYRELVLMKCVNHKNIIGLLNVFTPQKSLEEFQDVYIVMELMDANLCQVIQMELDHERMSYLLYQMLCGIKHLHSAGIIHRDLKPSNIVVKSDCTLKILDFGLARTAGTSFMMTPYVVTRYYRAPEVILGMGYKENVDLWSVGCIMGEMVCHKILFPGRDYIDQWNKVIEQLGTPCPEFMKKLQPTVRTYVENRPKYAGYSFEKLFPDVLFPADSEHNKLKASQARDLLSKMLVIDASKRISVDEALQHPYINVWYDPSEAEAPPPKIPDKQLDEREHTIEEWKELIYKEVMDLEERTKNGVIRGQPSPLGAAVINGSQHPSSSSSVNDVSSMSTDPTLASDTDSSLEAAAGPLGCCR

Structure (SMILES): CN(C)C/C=C/C(=O)Nc1ccc(C(=O)N2CCCC[C@@H](Nc3nccc(-c4c(-c5ccccc5)nn5ccccc45)n3)C2)cc1
- pIC50 [1]: 7.77
- pIC50 [2]: 6.41
- Ratio IC50 (Homo sapiens [3]): 23

Structure (SMILES): Cc1cccn2nc(-c3ccccc3)c(-c3ccnc(N[C@H]4CCN(C(=O)c5ccc(NC(=O)/C=C/CN(C)C)cc5)C4)n3)c12
- Ratio IC50 (Homo sapiens [3]): 8

Structure (SMILES): Cc1ccc2c(-c3ccnc(N[C@H]4CCN(C(=O)c5ccc(NC(=O)/C=C/CN(C)C)cc5)C4)n3)c(-c3ccccc3)nn2c1
- pIC50 [1]: 9.00
- pIC50 [2]: 7.74
- Ratio IC50 (Homo sapiens [3]): 18

Structure (SMILES): O[C@H]1CC[C@H](Nc2ncc3nc(Nc4c(F)cc(F)cc4F)n([C@H]4CCOC4)c3n2)CC1 [TANZISERTIB]
- pIC50 [7]: < 4.52
- Activity (MM1.S): inactive
- Activity (HAP1): inactive

Structure (SMILES): CN(C)C/C=C/C(=O)Nc1ccc(C(=O)N2CC[C@H](Nc3nccc(-c4c(-c5ccccc5)nn5ccccc45)n3)C2)cc1
- inhibition [8]: Active
- inhibition [9]: Active
- pKd [10]: 6.57
- inhibition [11]: Active
- inhibition [12]: Active
- inhibition (SUM159PT): Active
- pIC50 [1]: 8.30
- inhibition [13]: Active
- inhibition [14]: Active
- pIC50 [2]: 6.78
- pIC50 [15]: 6.53
- Ratio IC50 (Homo sapiens [3]): 33
- inhibition [16]: Active
- inhibition (Homo sapiens [17]): Active
- inhibition [18]: Active
- Activity [19]: 100%
- inhibition [20]: Active

Now from value to molecule, other results behind:

- pIC50 [4]: 5.77
- inhibition [5]: Active
- pIC50 [6]: 7.82
Structure (SMILES): C[C@H]1CN(C(=O)c2ccc(NC(=O)CCCN(C)C)cc2)C[C@H]1Nc1nccc(-c2c(-c3ccccc3)nn3ccccc23)n1
- Activity (MM1.S): inactive

- pIC50 [1]: 8.30
- pIC50 [2]: 7.28
Structure (SMILES): CN(C)C/C=C/C(=O)Nc1ccc(C(=O)N2CCC[C@H](Nc3nccc(-c4c(-c5ccccc5)nn5ccccc45)n3)C2)cc1
- Ratio IC50 (Homo sapiens [3]): 10

- pIC50 [1]: 8.40
- pIC50 [2]: 7.17
Structure (SMILES): CN(C)C/C=C/C(=O)Nc1ccc(C(=O)N2CC[C@H](Nc3nccc(-c4c(-c5ccc(F)cc5)nn5ccccc45)n3)C2)cc1
- Ratio IC50 (Homo sapiens [3]): 17

- pIC50 [1]: 8.70
- pIC50 [2]: 8.00
Structure (SMILES): CN(C)C/C=C/C(=O)Nc1ccc(C(=O)N2CC[C@@H](Nc3nccc(-c4c(-c5ccccc5)nn5ccccc45)n3)C2)cc1
- Ratio IC50 (Homo sapiens [3]): 5
